Assay [1] addresses T1, Histamine H3 receptor (Homo sapiens, UniProt Q9Y5N1). Briefly: Displacement of [3H]RAMHA from human histamine H3 receptor transfected in SK-N-MC cells. The class given is cell-based. Summed up:
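Membranes from SK-N-MC cells stably expressing human H3 receptor, incubated 60 min at room temperature with 0.5 nM [3H](R)-α-methylhistamine in 50 mM Tris–HCl/5 mM EDTA, pH 7.4; compounds 0.01 nM–10 µM. Filtration, two ice-cold washes, scintillation counting. Non-specific binding: 10 µM histamine. IC50 estimated from displacement curves.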

Assay [2] concerns the target Histamine H3 receptor (Rattus norvegicus, UniProt Q9QYN8). Briefly: Displacement of [3H]RAMHA from histamine H3 receptor in rat brain membranes. The class given is cell membranes. Summed up:
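Rat cerebral cortex membranes incubated 60 min at room temperature with 0.5 nM [3H](R)-α-methylhistamine in 50 mM Tris–HCl/0.5 mM EDTA/50 mM NaCl, pH 7.4; compounds 0.01 nM–10 µM. Rapid filtration, two ice-cold buffer washes, scintillation counting. Non-specific binding: 10 µM thioperamide. IC50 from displacement curves; mean of three experiments.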

Assay [3] has as its target Histamine H1 receptor (Cavia porcellus) (UniProt P31389). As to the kind of experiment: Activity at histamine H1 receptor in isolated guinea pig ileum up to 10 uM. In kind it is functional, tissue-based.
Assay [4] deals with Histamine H2 receptor (Cavia porcellus) (UniProt P47747). As to the kind of experiment: Activity at histamine H2 receptor in isolated guinea pig atrium up to 10 uM. The settings on record: Cardiac atrium. The class given is functional, tissue-based.
Sequence of Histamine H2 receptor (Cavia porcellus) (P47747 whole entry): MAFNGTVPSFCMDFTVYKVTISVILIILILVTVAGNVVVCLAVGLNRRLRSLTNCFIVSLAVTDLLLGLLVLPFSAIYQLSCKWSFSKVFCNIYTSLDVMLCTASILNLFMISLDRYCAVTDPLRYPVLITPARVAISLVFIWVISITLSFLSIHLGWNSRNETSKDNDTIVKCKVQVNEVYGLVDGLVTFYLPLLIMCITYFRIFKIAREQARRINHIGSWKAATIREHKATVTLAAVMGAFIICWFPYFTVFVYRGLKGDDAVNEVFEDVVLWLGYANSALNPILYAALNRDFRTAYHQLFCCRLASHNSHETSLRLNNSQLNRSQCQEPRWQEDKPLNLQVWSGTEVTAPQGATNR
In assay [5] the target is Histamine H3 receptor (Cavia porcellus) (UniProt Q9JI35). As to the kind of experiment: Activity at histamine H3 receptor assessed as RAMHA-induced inhibition of electrically-stimulated guinea pig isolated ileum. In kind it is functional, tissue-based. The settings on record: filed as antagonist.
Sequence of Histamine H3 receptor (Cavia porcellus) (Q9JI35 whole entry): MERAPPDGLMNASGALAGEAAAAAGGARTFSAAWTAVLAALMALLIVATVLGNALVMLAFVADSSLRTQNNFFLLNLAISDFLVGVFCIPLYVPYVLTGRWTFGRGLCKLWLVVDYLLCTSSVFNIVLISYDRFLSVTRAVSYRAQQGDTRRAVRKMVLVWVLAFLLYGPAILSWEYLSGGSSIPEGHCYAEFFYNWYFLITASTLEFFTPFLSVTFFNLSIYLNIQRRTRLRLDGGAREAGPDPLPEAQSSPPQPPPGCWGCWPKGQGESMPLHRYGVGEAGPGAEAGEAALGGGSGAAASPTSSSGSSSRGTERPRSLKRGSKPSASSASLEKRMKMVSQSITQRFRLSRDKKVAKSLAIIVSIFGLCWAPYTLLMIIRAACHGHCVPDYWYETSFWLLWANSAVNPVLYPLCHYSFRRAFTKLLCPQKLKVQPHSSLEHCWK
The target of assay [6] is T2, Acetylcholinesterase (Rattus norvegicus) (UniProt P37136).
T2 sequence (whole entry): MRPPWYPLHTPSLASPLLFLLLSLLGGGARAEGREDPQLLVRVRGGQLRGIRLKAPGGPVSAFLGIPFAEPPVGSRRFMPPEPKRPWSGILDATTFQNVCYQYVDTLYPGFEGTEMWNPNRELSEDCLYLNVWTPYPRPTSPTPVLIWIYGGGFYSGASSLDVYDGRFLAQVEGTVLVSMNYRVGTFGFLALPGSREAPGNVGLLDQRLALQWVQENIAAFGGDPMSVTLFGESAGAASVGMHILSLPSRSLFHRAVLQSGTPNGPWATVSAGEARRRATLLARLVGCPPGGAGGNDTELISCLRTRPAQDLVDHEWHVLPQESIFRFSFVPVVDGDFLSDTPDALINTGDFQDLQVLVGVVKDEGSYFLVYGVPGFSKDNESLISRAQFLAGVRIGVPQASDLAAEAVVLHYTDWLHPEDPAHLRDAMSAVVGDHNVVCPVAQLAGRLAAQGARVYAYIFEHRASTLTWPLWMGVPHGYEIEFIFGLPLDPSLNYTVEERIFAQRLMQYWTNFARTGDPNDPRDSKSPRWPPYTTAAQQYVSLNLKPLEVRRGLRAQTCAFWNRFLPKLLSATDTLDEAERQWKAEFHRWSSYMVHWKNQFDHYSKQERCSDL
Briefly: Inhibition of AChE in rat brain at 10 uM. The class given is tissue-based.

Assay [7] deals with T1, Histamine H3 receptor. Briefly: Antagonist activity against histamine H3 receptor assessed as beta galactosidase reporter gene transactivation in SK-N-MC cells. In kind it is functional, cell-based. A digest of the protocol: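 SK-N-MC cells expressing human H3 receptor; compounds (0.1 nM–10 µM) added to media, 5 min later forskolin (5 µM) and cumulative (R)-α-methylhistamine (0.1 nM–1 µM). After 6 h at 37 °C, cells lysed (0.5% Triton, 40 mM β-mercaptoethanol); read-out by absorbance 570 nm after overnight incubation at 20 °C.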

The values below come from ChEMBL document CHEMBL1146028, “Dibasic non-imidazole histamine H3 receptor antagonists with a rigid biphenyl scaffold” (Bioorg Med Chem Lett, 2006).

Each structure is given as a SMILES string. Activity calls are given as the source filed them. The calls are words filed in the database; no cut-off is given here.

Sequence of Histamine H1 receptor (Cavia porcellus) (P31389 whole entry): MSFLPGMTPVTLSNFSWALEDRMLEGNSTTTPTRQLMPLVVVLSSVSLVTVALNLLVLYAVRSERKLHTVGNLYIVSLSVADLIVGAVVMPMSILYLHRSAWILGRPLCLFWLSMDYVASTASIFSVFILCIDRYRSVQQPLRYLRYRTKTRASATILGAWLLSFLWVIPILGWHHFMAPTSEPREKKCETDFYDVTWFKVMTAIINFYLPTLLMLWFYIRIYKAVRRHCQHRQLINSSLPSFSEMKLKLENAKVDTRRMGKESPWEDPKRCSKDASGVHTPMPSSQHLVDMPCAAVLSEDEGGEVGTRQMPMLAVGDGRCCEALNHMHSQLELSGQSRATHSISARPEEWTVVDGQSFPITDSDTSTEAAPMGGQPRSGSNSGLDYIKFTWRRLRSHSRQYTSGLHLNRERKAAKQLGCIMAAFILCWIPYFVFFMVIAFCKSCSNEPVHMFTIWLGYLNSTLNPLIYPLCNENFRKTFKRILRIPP
Sequence of Histamine H3 receptor (Rattus norvegicus, UniProt Q9QYN8) (Q9QYN8 whole entry): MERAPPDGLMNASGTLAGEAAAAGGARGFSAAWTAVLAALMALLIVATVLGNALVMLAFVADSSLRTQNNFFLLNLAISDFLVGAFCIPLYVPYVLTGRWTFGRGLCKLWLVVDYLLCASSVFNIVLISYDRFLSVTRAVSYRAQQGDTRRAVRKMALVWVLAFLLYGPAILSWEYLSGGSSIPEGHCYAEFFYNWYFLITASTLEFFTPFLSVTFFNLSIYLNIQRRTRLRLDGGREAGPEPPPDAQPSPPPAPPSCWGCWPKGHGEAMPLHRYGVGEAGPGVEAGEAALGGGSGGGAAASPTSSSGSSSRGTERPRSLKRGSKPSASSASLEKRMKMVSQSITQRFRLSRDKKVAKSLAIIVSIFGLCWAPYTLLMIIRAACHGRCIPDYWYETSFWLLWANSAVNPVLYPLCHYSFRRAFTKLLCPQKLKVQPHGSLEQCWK
T1 sequence (Q9Y5N1 whole entry): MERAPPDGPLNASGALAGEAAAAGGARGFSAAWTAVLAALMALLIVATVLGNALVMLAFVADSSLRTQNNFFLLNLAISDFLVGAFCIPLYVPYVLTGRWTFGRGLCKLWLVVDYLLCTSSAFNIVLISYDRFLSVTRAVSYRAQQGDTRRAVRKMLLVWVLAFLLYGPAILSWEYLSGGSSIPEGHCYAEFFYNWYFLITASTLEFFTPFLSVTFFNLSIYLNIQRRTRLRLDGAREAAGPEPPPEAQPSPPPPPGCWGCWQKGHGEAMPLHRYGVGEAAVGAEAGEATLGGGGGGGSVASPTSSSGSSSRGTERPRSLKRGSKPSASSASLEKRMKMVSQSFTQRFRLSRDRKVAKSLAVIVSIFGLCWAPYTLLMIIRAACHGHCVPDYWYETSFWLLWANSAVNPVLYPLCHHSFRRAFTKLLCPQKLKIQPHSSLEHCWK

Regarding `CC1CC(C)CN(Cc2ccc(-c3ccc(CN4CC(C)CC(C)C4)cc3)cc2)C1` (stereo not drawn), the values for the Ki in assay [1] and in assay [2] were 398 nM and 676 nM, respectively. Besides, the outcome in assay [3] and in assay [4] was inactive. Also, in assay [5], the Activity entry is “Antagonist”.
In the case of `O=C1CCCCN1Cc1ccc(-c2ccc(CN3CCCCC3)cc2)cc1`, the Ki was 46.8 nM in assay [1] and 115 nM in assay [2]. Moreover, the result in assay [3] and in assay [4] was inactive. Also, the Activity entry in assay [5] is “Antagonist”.
`CC(=O)N1CCN(Cc2ccc(-c3ccc(CN4CCCCC4)cc3)cc2)CC1`: the results for the Ki in assay [1] and in assay [2] were 6.31 nM and 46.8 nM, respectively. Also, the outcome in assay [3] and in assay [4] was inactive. The Activity entry in assay [5] was “Antagonist”.
`CC(=O)N1CCN(Cc2ccc(-c3ccc(CN4CCN(C(C)=O)CC4)cc3)cc2)CC1`: the Ki was 1410 nM in assay [1] and 3890 nM in assay [2]. Moreover, the result in assay [3] and in assay [4] was inactive. The Activity result in assay [5] is “Antagonist”.
`c1cc(-c2ccc(CNC3CCCCC3)cc2)ccc1CNC1CCCCC1`: the Ki was 562 nM in assay [1] and 2090 nM in assay [2]. In addition, the result in assay [3] and in assay [4] was inactive. In assay [5], the Activity result is “Antagonist”.
`c1cc(CN2CCCCC2)ccc1CN1CCCCC1`: the Ki in assay [1] was 1230 nM; in assay [2] it was 4070 nM. The result in assay [3] and in assay [4] was inactive. Further, in assay [5], the Activity result was “Antagonist”.
With `CCCCCNCc1ccc(-c2ccc(CNCCCCC)cc2)cc1`, the results for the Ki in assay [1] and in assay [2] were 759 nM and 3310 nM, respectively. For the same compound, the outcome in assay [3] and in assay [4] was inactive. Also, the Activity result in assay [5] is “Antagonist”.
On to `c1cc(-c2ccc(CCN3CCCCC3)cc2)ccc1CCN1CCCCC1`, for which the values for the Ki in assay [1] and in assay [2] were 1.17 nM and 3.98 nM, respectively. Also, the outcome in assay [3] and in assay [4] was inactive. The Activity entry in assay [5] is “Antagonist”.
Consider `c1cc(-c2ccc(CN3CCCCC3)cc2)ccc1CNC1CCCCC1`, for which the Ki in assay [1] was 1.7 nM; in assay [2] it was 9.12 nM. In addition, the result in assay [3] and in assay [4] was inactive. Moreover, the Activity entry in assay [5] was “Antagonist”. The compound further yielded an inhibition in assay [6] of 50%.
As for `c1cc(-c2ccc(CN3CCOCC3)cc2)ccc1CN1CCOCC1`, the Ki in assay [1] is 12.3 nM; in assay [2] it was 81.3 nM. The result in assay [3] and in assay [4] was inactive. In assay [5], the Activity result is “Antagonist”.
Take `CC1CCN(Cc2ccc(-c3ccc(CN4CCC(C)CC4)cc3)cc2)CC1`: the Ki in assay [1] is 6.17 nM; in assay [2], 15.1 nM. Besides, the result in assay [3] and in assay [4] was inactive. Moreover, the Activity result in assay [5] is “Antagonist”. This compound gave an inhibition in assay [6] of 50%.
In the case of `CN(C)Cc1ccc(-c2ccc(CN(C)C)cc2)cc1`, the values for the Ki in assay [1] and in assay [2] were 1.86 nM and 6.61 nM, respectively. Moreover, the result in assay [3] and in assay [4] was inactive. In addition, in assay [5], the Activity result was “Antagonist”.
Regarding `NCc1ccc(-c2ccc(CN)cc2)cc1`, the Ki in assay [1] was 4470 nM; in assay [2], 8710 nM. Further, the result in assay [3] and in assay [4] was inactive. In addition, the Activity result in assay [5] is “Antagonist”.
With `CN(Cc1ccc(-c2ccc(CN(C)C3CCCCC3)cc2)cc1)C1CCCCC1`, the Ki is 37.2 nM in assay [1] and 214 nM in assay [2]. Further, the outcome in assay [3] and in assay [4] was inactive. The Activity result in assay [5] is “Antagonist”.
For the compound `c1cc(-c2ccc(CN3CCCCC3)cc2)ccc1CN1CCCCC1`, the Ki in assay [1] is 0.339 nM; in assay [2], 1.2 nM. Also, the result in assay [3] and in assay [4] was inactive. Besides, the Activity entry in assay [5] was “Antagonist”. In addition, in assay [7], the pKb was 8.77.
